Reference: ChEMBL document CHEMBL1127862, “Nonpeptide angiotensin II receptor antagonists. Synthesis, in vitro activity, and molecular modeling studies of N-[(heterobiaryl)methyl] imidazoles” (J Med Chem, 1994)

How the values were obtained:
Angiotensin II receptor = target: T1, Angiotensin II receptor (Rattus norvegicus, UniProt P29089+P25095+P35351); assay: Tested for the binding affinity using radioligand [125I]-Sar1 Ile8-AII in the rat adrenal capsular membranes (adrenal cortex); format: cell membranes
T1 sequence (P29089 whole entry): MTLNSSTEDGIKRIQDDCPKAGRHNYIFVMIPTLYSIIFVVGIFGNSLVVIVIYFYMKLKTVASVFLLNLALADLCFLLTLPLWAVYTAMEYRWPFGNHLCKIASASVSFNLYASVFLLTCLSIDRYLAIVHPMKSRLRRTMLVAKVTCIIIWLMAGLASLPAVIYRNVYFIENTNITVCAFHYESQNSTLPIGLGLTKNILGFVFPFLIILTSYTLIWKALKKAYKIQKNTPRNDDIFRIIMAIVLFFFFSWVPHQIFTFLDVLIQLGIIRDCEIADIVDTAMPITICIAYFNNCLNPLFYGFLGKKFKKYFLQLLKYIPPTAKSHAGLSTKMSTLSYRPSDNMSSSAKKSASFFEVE
T1 sequence (P25095 whole entry): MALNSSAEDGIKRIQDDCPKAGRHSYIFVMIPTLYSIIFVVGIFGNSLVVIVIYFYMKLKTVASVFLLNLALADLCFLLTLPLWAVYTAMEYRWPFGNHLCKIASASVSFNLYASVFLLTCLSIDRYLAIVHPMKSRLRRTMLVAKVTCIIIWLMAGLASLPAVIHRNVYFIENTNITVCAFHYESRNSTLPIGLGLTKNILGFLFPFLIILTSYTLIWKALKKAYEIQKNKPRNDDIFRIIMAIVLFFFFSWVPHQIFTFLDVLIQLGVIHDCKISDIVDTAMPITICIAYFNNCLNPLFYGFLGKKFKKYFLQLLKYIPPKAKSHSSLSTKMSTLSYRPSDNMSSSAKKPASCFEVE
T1 sequence (P35351 whole entry): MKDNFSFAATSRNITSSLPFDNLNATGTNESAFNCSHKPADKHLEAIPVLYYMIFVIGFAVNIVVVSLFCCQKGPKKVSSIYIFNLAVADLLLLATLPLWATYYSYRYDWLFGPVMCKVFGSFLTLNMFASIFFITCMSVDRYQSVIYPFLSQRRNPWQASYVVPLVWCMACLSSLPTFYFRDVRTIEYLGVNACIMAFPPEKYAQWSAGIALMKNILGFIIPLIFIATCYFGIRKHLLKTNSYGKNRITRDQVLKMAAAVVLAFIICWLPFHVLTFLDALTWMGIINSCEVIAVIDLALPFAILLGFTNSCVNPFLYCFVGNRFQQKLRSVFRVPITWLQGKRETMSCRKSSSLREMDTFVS
Outline: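 Membranes from rat adrenal capsules, homogenized in 50 mM Tris-HCl, washed by repeated 50000g spins at 4 °C, resuspended in pH 7.4 sodium phosphate assay buffer with NaCl, EDTA, PMSF, protease inhibitors, BSA and bacitracin. Nonspecific binding defined with 1 uM unlabeled peptide. Bound label separated by vacuum filtration. Ki fitted from replicate curves.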

[1] = target: Angiotensin II receptor (Oryctolagus cuniculus); assay: Tested for the antagonism of AII-induced contraction in rabbit endothelium-denuded aorta strips

Structure (SMILES) | Ki (Angiotensin II receptor) [µM] | pA2 [1]
CCCCc1nc(Cl)c(CO)n1Cc1ccc(-c2ccsc2C(=O)O)cc1 | 14.5 | < 5
CCCCc1nc(CO)c(Cl)n1Cc1ccc(-c2ccoc2C(=O)O)cc1 | > 10 | 6
CCCCc1nc(CO)c(Cl)n1Cc1ccc(-c2cccnc2C(=O)O)cc1 | > 10 | < 5
CCCCc1nc(Cl)c(CO)n1Cc1ccc(-c2ncccc2C(=O)O)cc1 | 9.8 | < 5
CCCCc1nc(Cl)c(CO)n1Cc1ccc(-c2nc(C)sc2C(=O)O)cc1 | > 10 | < 5
CCCCc1nc(CO)c(Cl)n1Cc1ccc(-c2nc(C)sc2C(=O)O)cc1 | > 10 | <= 5
CCCCc1nc(Cl)c(CO)n1Cc1ccc(-c2ccccc2C(=O)O)s1 | > 10 | < 5
CCCCc1nc(CO)c(Cl)n1Cc1ccc(-c2ncccc2C(=O)O)cc1 | > 10 | < 5
CCCCc1nc(Cl)c(CO)n1Cc1ccc(-c2cccnc2C(=O)O)cc1 | 3.3 | 6.1
CCCCc1nc(Cl)c(CO)n1Cc1ccc(-c2ccoc2C(=O)O)cc1 | > 10 | < 5
CCCCc1nc(Cl)c(CO)n1Cc1ccc(-c2cnccc2C(=O)O)cc1 | 6.7 | < 5
CCCCc1nc(Cl)c(CO)n1Cc1ccc(-c2ccccc2C(=O)O)o1 | > 10 | 5.2
